Hit rate of the full screen: of about 330,000 compounds, about 780 (0.24%) were called active.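 Rule for the calls: active = activation factor of at least 2 at 20 µM; inactive = the rest.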 Only a selection was taken, and actives are over-represented in it overall.
Each molecule was assayed on intestinal alkaline phosphatase [Mus musculus] (assay: activators of mouse IAP, primary screen, biochemical, luminescence, uHTS (AID 2805)). Details: muIAP, CDP-Star luminescence, 30 min; at 10 µM; active compounds read high; 1 = vehicle-only enzyme signal, 0 = enzyme-free wells.
Outline: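 also added = chemiluminescent substrate CDP-Star | test system = mouse IAP enzyme | signal = chemiluminescence readout | compound = DMSO-dissolved test compounds | incubation = 30 min at room temperature | benchmarks = DMSO wells, no-enzyme wells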

Row | SMILES | activation factor
1 | CCN(C[C@H]1N[C@@](CC)(C(=O)OC)[C@H]2C(=O)N(Cc3ccccc3)C(=O)[C@@H]12)S(=O)(=O)c1ccc(C(F)(F)F)cc1 | 1.06 (inactive)
2 | CCc1nn(CCCC(=O)NC(C)c2ccccc2)c(=O)c2cc3occc3n12 (configuration not stated) | 0.908 (inactive)
3 | Cc1cc(NC(=O)Nc2ccc(Cl)cc2)n(-c2ccccc2)n1 | 2.3 (active)
4 | CN(CC(=O)N1CCN(c2ccccc2)CC1)S(=O)(=O)c1cccs1 | 0.929 (inactive)
5 | COCCCNC(=S)NCCNc1nc2cc(C)c(C)cc2cc1C#N | 1.01 (inactive)
6 | O=C(Nc1cccc(-c2cccc(Cl)c2)c1)C1CCN(C2CCC2)CC1 | 6.17 (active)
7 | O=C(NCc1cccnc1)c1cnc2ccccc2n1 | 0.965 (inactive)
8 | Cc1c(Cl)cccc1NC(=O)NCCCN1CCCC1=O | 1.01 (inactive)
9 | CCc1ccc(NC(=O)NC(C)c2ccc3c(c2)OCO3)cc1 (configuration not stated) | 2.38 (active)
10 | S=C(Nc1ccc(Br)cc1)NC1CCN(Cc2ccccc2)CC1 | 1.46 (inactive)
11 | O=C(CN1CCN(Cc2ccccc2)CC1)Nc1ccc(F)c(F)c1 | 1.1 (inactive)
12 | O=C(NCc1ccc2c(c1)OCO2)C12CC3CC(CC(C3)C1)C2 | 0.999 (inactive)
13 | O=P(O)(CN1CCCCCC1)C1Cc2ccccc2C1 | 1.05 (inactive)
14 | FC(F)(F)Oc1ccc(NC(=S)NCc2ccccc2)cc1 | 1.66 (inactive)
15 | Cc1ccc(NC(=O)Nc2cc(-c3ccccc3)nn2C)cc1Cl | 1.48 (inactive)
16 | CCc1ccccc1N1CN(Cc2ccco2)CNC1=S | 0.992 (inactive)
17 | O=C(OCC1O[C@@H](OC(=O)c2cc(O)c(O)c(O)c2)[C@@H](OC(=O)c2cc(O)c(O)c(O)c2)[C@@H](OC(=O)c2cc(O)c(O)c(O)c2)[C@@H]1OC(=O)c1cc(O)c(O)c(O)c1)c1cc(O)c(O)c(O)c1 (some centres not stated) | 0.831 (inactive)
18 | CC1(C)CC(=O)c2sc(N)nc2C1 | 0.979 (inactive)
19 | O=C(NCc1ccccc1)c1ccc(S(=O)(=O)Nc2cccc(C(F)(F)F)c2)cc1 | 0.856 (inactive)
20 | COc1cccc(N(Cc2nnc3n2CCCCC3)C(=O)Nc2ccccc2F)c1 | 1.08 (inactive)
21 | O=CN1CCN(C(=O)c2ccc3c(c2)OCO3)CC1 | 1.06 (inactive)

Row | SMILES | activation factor
22 | O=C(Nc1ccc(C(=O)N2CCOCC2)cc1)Nc1cccc(C(F)(F)F)c1 | 1.56 (inactive)
23 | Cc1cc(NC(=O)CCC(=O)N(CC(=O)NCC2CCCO2)c2ccccc2C)no1 (configuration not stated) | 0.924 (inactive)
24 | COc1ccc(NC(=O)c2cc(-c3ccc(C)o3)nc3ccccc23)cc1 | 0.934 (inactive)
25 | CC(C)S(=O)(=O)c1csc(NC(=O)Nc2ccc(Cl)cc2)c1Cl | 2.9 (active)
26 | O=C(CCc1ccc(S(=O)(=O)NC2CCCCC2)cc1)NCc1ccccc1 | 1.18 (inactive)
27 | COc1ccc(CN2CCC(n3nccc3NC(=O)CCCc3ccccc3)CC2)cc1C | 2.47 (active)
28 | CN(C)C(=O)N1CCNCC1 | 0.933 (inactive)
29 | Cc1cc(Nc2ccc(Br)cc2F)n2ncnc2n1 | 0.862 (inactive)
30 | S=C(NCc1ccc(Cl)cc1)NC12CC3CC(CC(C3)C1)C2 | 3.89 (active)
31 | CN(Cc1ccc(F)cc1)C(=O)COc1ccc2ccccc2c1 | 1 (inactive)
32 | CCc1ccc(-n2c(SCc3cc(=O)n4cc(Br)ccc4n3)nc3[nH]ncc3c2=O)cc1 | 0.976 (inactive)
33 | S=C(NCc1ccco1)NCc1ccccc1Cl | 1.01 (inactive)
34 | CC(NC(=O)Nc1ccc2c(c1)OCO2)c1ccncc1 (configuration not stated) | 1.02 (inactive)
35 | CC(=O)N1CCC(N(C(=O)Nc2ccc(Cl)cc2)C(C)C)CC1 | 1.1 (inactive)
36 | COc1ccccc1-c1nn(Cc2ccccc2)cc1C(=O)N1CCN(c2ncccn2)CC1 | 0.95 (inactive)
37 | COC(=O)c1ccc(NC(=O)Nc2ccc(C)cc2)cc1 | 2.13 (active)
38 | Cc1ccoc1C(=O)Nc1cccc(Oc2ccccc2)c1 | 0.9 (inactive)
39 | O=C(NC1CCCC1)C1CCN(C(=O)Nc2cccc(Cl)c2)CC1 | 1.03 (inactive)
40 | Cc1ccc(C(=O)c2coc3ccc(O)c(CN(C)C)c23)cc1 | 1.09 (inactive)
41 | CN(c1cccc(NC(=O)c2ccc(CN3CCc4ccccc4C3)cc2)c1)S(C)(=O)=O | 1.06 (inactive)
42 | Cc1ccc(C(=O)N/C(=C\c2cn(C)c3ccccc23)C(=O)N2CCN(C)CC2)cc1 | 0.969 (inactive)

Row | SMILES | activation factor
43 | CCCSc1ccc([C@H]2N[C@@](Cc3ccccc3)(C(=O)OC)[C@H]3C(=O)N(C)C(=O)[C@@H]23)cc1 | 1.04 (inactive)
44 | O=C(CNC(=O)c1ccccc1Br)NNC(=O)c1cccs1 | 0.934 (inactive)
45 | CCC(=O)c1ccc(OCC(O)Cn2nc(C)c(C(C)=O)c2C)cc1 (configuration not stated) | 0.903 (inactive)
46 | Nc1nnc(SCC(=O)NC2CCCc3ccccc32)s1 (configuration not stated) | 1 (inactive)
47 | CN(c1ccccc1)S(=O)(=O)c1cccc(NC(=O)Cc2c(F)cccc2Cl)c1 | 2.3 (active)
48 | CCc1cc2c(=O)n(-c3ccccc3)c(SCC(=O)O)nc2s1 | 1.03 (inactive)
49 | COc1ccc(NC(=O)Nc2ccc3c(c2)C(=O)N([C@H](C)CO)C[C@H](C)[C@@H](CN(C)C(=O)Nc2ccc4c(c2)OCO4)O3)cc1 | 2.74 (active)
50 | CC(=O)Nc1ccc(NC(=O)CC2CCCC2)cc1 | 1.03 (inactive)
51 | O=C(Nc1cccc(F)c1)NC1CCCc2ccccc21 (configuration not stated) | 0.963 (inactive)
52 | O=C(c1ccc(O)cc1)c1ccc(C(=O)O)c(C(=O)O)c1 | 1.01 (inactive)
53 | OCCCN1c2ccccc2Nc2nnc(-c3ccccc3)cc21 | 2.5 (active)
54 | O=C(NCC1CCN(Cc2ccccc2Cl)CC1)Nc1cccc(Cl)c1 | 3.53 (active)
55 | Cc1cc(C(F)(F)F)nn1CC(=O)N1CCCC1 | 1.12 (inactive)
56 | O=C(CCn1ccc([N+](=O)[O-])n1)Nc1nccs1 | 1.04 (inactive)
57 | CCCN(CC1COc2ccccc2O1)C(=S)Nc1ccc(C)cc1 (configuration not stated) | 1.14 (inactive)
58 | S=c1nccc(-c2cc(Cl)sc2Cl)[nH]1 | 1.08 (inactive)
59 | CC(=O)c1cc(CN2CCC(C(=O)Nc3cccc(-c4cscn4)c3)CC2)cs1 | 1.08 (inactive)
60 | CC(CNC(=O)c1ccc(N)cc1)NC(=O)c1ccc(N)cc1 (configuration not stated) | 1.09 (inactive)
61 | S=C(NCc1cccs1)Nc1ccc(Cl)cc1 | 1.5 (inactive)
62 | COc1cccc(C(=O)NCCSc2ccc(Br)cc2)c1 | 1.14 (inactive)

From PubChem BioAssay AID2805 (Sanford-Burnham Center for Chemical Genomics, 2010)
